ChEMBL document CHEMBL1145255, “Synthesis and antifungal activity of 5-arylamino-4,7-dioxobenzo[b]thiophenes” (2005)
≈ marks a conversion by molar mass, not a printed value.

How the values were obtained:
Type in all cases: functional
Pichia kudriavzevii = test: In vitro minimum inhibitory concentration against Candida krusei Berkout KCCM 11655 strain at 37 degree C after 1 day of treatment; details: KCCM 11655, 24 h
Method in brief: (§1)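 Two-fold broth dilution MIC in modified Sabouraud dextrose broth, inoculum about 1 × 10⁵ cells/mL, incubated at 37 °C. MIC was read after 1 day for the Candida species and after 2 days for A. niger.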

Aspergillus niger = test: In vitro minimum inhibitory concentration against Aspergillus niger KCTC 1231 strain at 37 degree C after 2 day of treatment; details: KCTC 1231, 48 h; method in brief: as §1
Candida albicans = test: In vitro minimum inhibitory concentration against Candida albicans Berkout KCCM 50235 strain at 37 degree C after 1 day of treatment; details: KCCM 50235, 24 h; method in brief: as §1
Candida tropicalis = test: In vitro minimum inhibitory concentration against Candida tropicalis Berkout KCCM 50662 strain at 37 degree C after 1 day of treatment; details: KCCM 50662, 24 h; method in brief: as §1

MIC (Pichia kudriavzevii) [µg/mL] | MIC (Aspergillus niger) [µg/mL] | MIC (Candida albicans) [µg/mL] | MIC (Candida tropicalis) [µg/mL] | Structure (SMILES)
25 (≈ 65.4 µM) | 25 (≈ 65.4 µM) | 12.5 (≈ 32.7 µM) | 6.3 (≈ 16.5 µM) | COC(=O)c1cc2c(s1)C(=O)C(Cl)=C(Nc1ccc(Cl)cc1)C2=O
12.5 (≈ 41.5 µM) | 0.8 (≈ 2.65 µM) | 0.8 (≈ 2.65 µM) | 0.8 (≈ 2.65 µM) | O=C1C(Nc2ccc(O)cc2)=CC(=O)c2sc(CO)cc21
0.8 (≈ 2.4 µM) | 50 (≈ 150 µM) | 50 (≈ 150 µM) | 1.6 (≈ 4.79 µM) | Cc1ccc(NC2=C(Cl)C(=O)c3sc(CO)cc3C2=O)cc1
> 25 | 25 (≈ 78.2 µM) | > 50 | 12.5 (≈ 39.1 µM) | O=C1C(Nc2ccc(Cl)cc2)=CC(=O)c2sc(CO)cc21
3.2 (≈ 8.25 µM) | 50 (≈ 129 µM) | 50 (≈ 129 µM) | 0.4 (≈ 1.03 µM) | O=C1C(Nc2ccc(C(F)(F)F)cc2)=C(Cl)C(=O)c2sc(CO)cc21
> 25 | 25 (≈ 82.4 µM) | 50 (≈ 165 µM) | 12.5 (≈ 41.2 µM) | O=C1C(Nc2ccc(F)cc2)=CC(=O)c2sc(CO)cc21
6.3 (≈ 14.3 µM) | 50 (≈ 114 µM) | 50 (≈ 114 µM) | 0.2 (≈ 0.455 µM) | COC(=O)c1cc2c(s1)C(=O)C=C(Nc1ccc(I)cc1)C2=O
1.6 (≈ 5 µM) | 12.5 (≈ 39.1 µM) | 6.3 (≈ 19.7 µM) | 3.2 (≈ 10 µM) | O=C1C(Nc2ccccc2)=C(Cl)C(=O)c2sc(CO)cc21
3.2 (≈ 8.47 µM) | 50 (≈ 132 µM) | 3.2 (≈ 8.47 µM) | 6.3 (≈ 16.7 µM) | COC(=O)c1cc2c(s1)C(=O)C(Cl)=C(Nc1ccc(OC)cc1)C2=O
6.3 (≈ 19.2 µM) | 50 (≈ 153 µM) | 50 (≈ 153 µM) | 3.2 (≈ 9.78 µM) | COC(=O)c1cc2c(s1)C(=O)C=C(Nc1ccc(C)cc1)C2=O
25 (≈ 60.8 µM) | 3.2 (≈ 7.78 µM) | 50 (≈ 122 µM) | 1.6 (≈ 3.89 µM) | O=C1C(Nc2ccc(I)cc2)=CC(=O)c2sc(CO)cc21
0.8 (≈ 2.01 µM) | 50 (≈ 125 µM) | 50 (≈ 125 µM) | 0.8 (≈ 2.01 µM) | O=C1C(Nc2ccc(Br)cc2)=C(Cl)C(=O)c2sc(CO)cc21
> 50 | > 50 | > 50 | 25 (≈ 74.5 µM) | O=C1C(Nc2ccc(O)cc2)=C(Cl)C(=O)c2sc(CO)cc21
1.6 (≈ 4.52 µM) | > 50 | 12.5 (≈ 35.3 µM) | 0.4 (≈ 1.13 µM) | O=C1C(Nc2ccc(Cl)cc2)=C(Cl)C(=O)c2sc(CO)cc21
12.5 (≈ 35.4 µM) | 0.8 (≈ 2.26 µM) | 0.8 (≈ 2.26 µM) | 0.8 (≈ 2.26 µM) | O=C1C(Nc2ccc(C(F)(F)F)cc2)=CC(=O)c2sc(CO)cc21
50 (≈ 257 µM) | 50 (≈ 257 µM) | > 50 | 25 (≈ 129 µM) | O=C1C=CC(=O)c2sc(CO)cc21
25 (≈ 60.1 µM) | 50 (≈ 120 µM) | 12.5 (≈ 30.1 µM) | 1.6 (≈ 3.85 µM) | COC(=O)c1cc2c(s1)C(=O)C(Cl)=C(Nc1ccc(C(F)(F)F)cc1)C2=O
> 50 | > 50 | > 50 | 25 (≈ 113 µM) | COC(=O)c1cc2c(s1)C(=O)C=CC2=O
25 (≈ 83.5 µM) | 3.2 (≈ 10.7 µM) | > 50 | 25 (≈ 83.5 µM) | Cc1ccc(NC2=CC(=O)c3sc(CO)cc3C2=O)cc1

MIC (Pichia kudriavzevii) [µg/mL] | MIC (Aspergillus niger) [µg/mL] | MIC (Candida albicans) [µg/mL] | MIC (Candida tropicalis) [µg/mL] | Structure (SMILES)
12.5 (≈ 38 µM) | 50 (≈ 152 µM) | 50 (≈ 152 µM) | 0.4 (≈ 1.21 µM) | COC(=O)c1cc2c(s1)C(=O)C=C(Nc1ccc(O)cc1)C2=O
25 (≈ 58.6 µM) | 25 (≈ 58.6 µM) | 0.8 (≈ 1.87 µM) | 3.2 (≈ 7.5 µM) | COC(=O)c1cc2c(s1)C(=O)C(Cl)=C(Nc1ccc(Br)cc1)C2=O
3.2 (≈ 8.79 µM) | 3.2 (≈ 8.79 µM) | 50 (≈ 137 µM) | 12.5 (≈ 34.3 µM) | O=C1C(Nc2ccc(Br)cc2)=CC(=O)c2sc(CO)cc21
25 (≈ 71.9 µM) | 50 (≈ 144 µM) | 50 (≈ 144 µM) | 6.3 (≈ 18.1 µM) | COC(=O)c1cc2c(s1)C(=O)C=C(Nc1ccc(Cl)cc1)C2=O
12.5 (≈ 31.9 µM) | 50 (≈ 127 µM) | 50 (≈ 127 µM) | 0.2 (≈ 0.51 µM) | COC(=O)c1cc2c(s1)C(=O)C=C(Nc1ccc(Br)cc1)C2=O
25 (≈ 79.3 µM) | 3.2 (≈ 10.1 µM) | 3.2 (≈ 10.1 µM) | 0.8 (≈ 2.54 µM) | COc1ccc(NC2=CC(=O)c3sc(CO)cc3C2=O)cc1
1.6 (≈ 4.2 µM) | 50 (≈ 131 µM) | 50 (≈ 131 µM) | 12.5 (≈ 32.8 µM) | COC(=O)c1cc2c(s1)C(=O)C=C(Nc1ccc(C(F)(F)F)cc1)C2=O
1.6 (≈ 3.59 µM) | 50 (≈ 112 µM) | 50 (≈ 112 µM) | 1.6 (≈ 3.59 µM) | O=C1C(Nc2ccc(I)cc2)=C(Cl)C(=O)c2sc(CO)cc21
6.3 (≈ 17.3 µM) | 50 (≈ 137 µM) | 12.5 (≈ 34.4 µM) | 0.8 (≈ 2.2 µM) | COC(=O)c1cc2c(s1)C(=O)C(Cl)=C(Nc1ccc(O)cc1)C2=O
1.6 (≈ 4.74 µM) | 50 (≈ 148 µM) | 12.5 (≈ 37 µM) | 0.4 (≈ 1.18 µM) | O=C1C(Nc2ccc(F)cc2)=C(Cl)C(=O)c2sc(CO)cc21
25 (≈ 68.3 µM) | 12.5 (≈ 34.2 µM) | 12.5 (≈ 34.2 µM) | 6.3 (≈ 17.2 µM) | COC(=O)c1cc2c(s1)C(=O)C(Cl)=C(Nc1ccc(F)cc1)C2=O
6.3 (≈ 22.1 µM) | 0.8 (≈ 2.8 µM) | 50 (≈ 175 µM) | 0.8 (≈ 2.8 µM) | O=C1C(Nc2ccccc2)=CC(=O)c2sc(CO)cc21
3.2 (≈ 9.15 µM) | 50 (≈ 143 µM) | 25 (≈ 71.5 µM) | 1.6 (≈ 4.57 µM) | COc1ccc(NC2=C(Cl)C(=O)c3sc(CO)cc3C2=O)cc1
25 (≈ 75.5 µM) | > 50 | > 50 | 25 (≈ 75.5 µM) | COC(=O)c1cc2c(s1)C(=O)C=C(Nc1ccc(F)cc1)C2=O
6.3 (≈ 18.1 µM) | 12.5 (≈ 35.9 µM) | 0.8 (≈ 2.3 µM) | 3.2 (≈ 9.2 µM) | COC(=O)c1cc2c(s1)C(=O)C(Cl)=C(Nc1ccccc1)C2=O
12.5 (≈ 39.9 µM) | 50 (≈ 160 µM) | 50 (≈ 160 µM) | 6.3 (≈ 20.1 µM) | COC(=O)c1cc2c(s1)C(=O)C=C(Nc1ccccc1)C2=O
25 (≈ 52.8 µM) | 3.2 (≈ 6.76 µM) | 6.3 (≈ 13.3 µM) | 1.6 (≈ 3.38 µM) | COC(=O)c1cc2c(s1)C(=O)C(Cl)=C(Nc1ccc(I)cc1)C2=O
25 (≈ 72.8 µM) | > 50 | > 50 | 6.3 (≈ 18.3 µM) | COC(=O)c1cc2c(s1)C(=O)C=C(Nc1ccc(OC)cc1)C2=O
25 (≈ 69.1 µM) | 50 (≈ 138 µM) | 0.8 (≈ 2.21 µM) | 12.5 (≈ 34.5 µM) | COC(=O)c1cc2c(s1)C(=O)C(Cl)=C(Nc1ccc(C)cc1)C2=O

Structure (SMILES) | MIC (Pichia kudriavzevii) [µg/mL] | MIC (Aspergillus niger) [µg/mL] | MIC (Candida albicans) [µg/mL] | MIC (Candida tropicalis) [µg/mL]
Nc1nc(=O)[nH]cc1F [FLUCYTOSINE] | 6.3 (≈ 48.8 µM) | 12.5 (≈ 96.8 µM) | 6.3 (≈ 48.8 µM) | 12.5 (≈ 96.8 µM)
